Reference: ChEMBL document CHEMBL3091324, “The optimization of aminooxadiazoles as orally active inhibitors of Cdc7” (Bioorg Med Chem Lett, 2013)
Values after ≈ are worked out from the molar mass of the structure shown.

Tests used:
Mus musculus [1] = assay: In vivo inhibition of Cdc7 in tumor of NCR/nude mouse xenografted with human HCT116 cells assessed as remaining Ser53 phosphorylated MCM2 level at 100 mg/kg, po measured at 6 hrs relative to control; format: functional, HCT-116
Method in brief: (§1)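 Female NCR/nude mice (n = 3 per group) given single oral dose of 100 mg/kg; pMCM2 levels measured at 6 and 16 h, expressed as % remaining versus vehicle control group; significance by one-way ANOVA with Dunnett's test.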

[2] = Oral bioavailability rat in 5 mg/kg; format: ADME, organism-based; conditions: in vivo
[3] = Clearance in rat at 1 mg/kg, iv and 5 mg/kg, po; format: ADME, organism-based; conditions: in vivo
[4] = Intrinsic clearance in human liver microsomes; format: ADME; conditions: read-out: CLH
[5] = Mean residence time in rat at 1 mg/kg, iv and 5 mg/kg, po; format: ADME, organism-based; conditions: in vivo
[6] = Intrinsic clearance in rat liver microsomes; format: ADME; conditions: read-out: CLH
Plasma [7] = assay: Unbound plasma concentration in NCR/nude mouse xenografted with human HCT116 cells at 100 mg/kg, po measured at 16 hrs by LC-MS analysis; format: ADME, organism-based, HCT-116; set-up: dose 100 mg/kg, route oral; conditions: in vivo
Method in brief: (§2)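 Female NCR/nude mice (n = 3) dosed orally at 100 mg/kg; plasma sampled at 6 and 16 h; unbound concentration calculated from total plasma concentration and percent free fraction in mouse plasma.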

[8] = Volume of distribution at steady state in rat at 1 mg/kg, iv and 5 mg/kg, po; format: ADME, organism-based; conditions: in vivo, read-out: Vdss
HCT-116 = assay: Cytotoxicity against human HCT116 cells assessed as cell viability after days by CellTiterGlo assay; format: functional, cell-based
Method in brief: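 HCT-116 cells exposed to compound for 4 d; cell viability IC50 determined.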

Plasma [9] = assay: Unbound plasma concentration in NCR/nude mouse xenografted with human HCT116 cells at 100 mg/kg, po measured at 6 hrs by LC-MS analysis; format: ADME, organism-based, HCT-116; set-up: dose 100 mg/kg, route oral; conditions: in vivo; method in brief: as §2
[10] = target: CDC7/DBF4 (Cell division cycle 7-related protein kinase/Activator of S phase kinase) (Homo sapiens, UniProt O00311); assay: Inhibition of Cdc7/Dbf4 (unknown origin)-mediated MCM2 phosphorylation at Ser53 by protein A amplified luminescent proximity homogeneous assay; format: protein-complex assay
CDC7/DBF4 (Cell division cycle 7-related protein kinase/Activator of S phase kinase), sequence (Q9UBU7 whole entry): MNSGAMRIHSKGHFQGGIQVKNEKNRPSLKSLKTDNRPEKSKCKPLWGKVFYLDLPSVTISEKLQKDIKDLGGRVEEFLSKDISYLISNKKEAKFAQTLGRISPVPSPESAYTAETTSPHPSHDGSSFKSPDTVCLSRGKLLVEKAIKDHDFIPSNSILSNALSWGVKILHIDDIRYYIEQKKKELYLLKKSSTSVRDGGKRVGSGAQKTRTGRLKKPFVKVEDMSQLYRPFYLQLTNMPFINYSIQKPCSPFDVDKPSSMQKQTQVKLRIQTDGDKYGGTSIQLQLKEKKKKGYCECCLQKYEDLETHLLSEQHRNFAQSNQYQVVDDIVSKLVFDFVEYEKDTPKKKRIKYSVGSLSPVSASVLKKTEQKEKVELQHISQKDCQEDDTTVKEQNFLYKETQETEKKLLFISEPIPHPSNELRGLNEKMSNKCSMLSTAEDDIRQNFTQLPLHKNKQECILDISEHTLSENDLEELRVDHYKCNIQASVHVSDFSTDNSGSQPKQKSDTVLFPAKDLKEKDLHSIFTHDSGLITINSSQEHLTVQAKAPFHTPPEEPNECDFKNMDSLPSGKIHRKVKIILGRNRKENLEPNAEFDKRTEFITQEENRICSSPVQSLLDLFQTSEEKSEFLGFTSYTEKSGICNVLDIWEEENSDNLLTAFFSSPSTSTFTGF
CDC7/DBF4 (Cell division cycle 7-related protein kinase/Activator of S phase kinase), sequence (O00311 whole entry): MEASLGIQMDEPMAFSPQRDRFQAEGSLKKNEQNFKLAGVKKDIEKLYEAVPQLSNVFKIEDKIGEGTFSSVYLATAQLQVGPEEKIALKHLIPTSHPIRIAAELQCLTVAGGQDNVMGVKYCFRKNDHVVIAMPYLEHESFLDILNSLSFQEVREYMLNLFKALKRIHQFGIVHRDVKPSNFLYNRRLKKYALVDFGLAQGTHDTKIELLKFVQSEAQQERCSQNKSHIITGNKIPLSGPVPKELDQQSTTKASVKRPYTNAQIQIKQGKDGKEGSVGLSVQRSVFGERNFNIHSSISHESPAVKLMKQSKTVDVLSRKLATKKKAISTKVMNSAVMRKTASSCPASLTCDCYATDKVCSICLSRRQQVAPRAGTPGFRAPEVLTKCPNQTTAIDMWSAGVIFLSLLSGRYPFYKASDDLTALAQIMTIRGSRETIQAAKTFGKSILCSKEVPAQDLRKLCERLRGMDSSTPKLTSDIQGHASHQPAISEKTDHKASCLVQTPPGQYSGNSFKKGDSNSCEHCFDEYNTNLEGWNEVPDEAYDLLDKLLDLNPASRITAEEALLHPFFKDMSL

[11] = target: Cyclin-dependent kinase 2/cyclin E1 (Homo sapiens, UniProt P24941); assay: Inhibition of CDK2/cyclin E (unknown origin) using ULight peptide as substrate by HTRF assay; format: protein-complex assay
[12] = target: Cell division cycle 7-related protein kinase (Homo sapiens, UniProt O00311); assay: Inhibition of Cdc7-mediated MCM2 phosphorylation at Ser53 in human HCT116 cells after 14 hrs by immunostaining assay; format: cell-based, HCT-116
Cell division cycle 7-related protein kinase, sequence (O00311 whole entry): as above

CDK9/cyclin T1 = CDK9/cyclin T1 (Homo sapiens, UniProt P50750); assay: Inhibition of CDK9/cyclin T1 (unknown origin) using 4eBP1 ULight peptide as substrate by HTRF assay; format: protein-complex assay
CDK9/cyclin T1, sequence (O60563 whole entry): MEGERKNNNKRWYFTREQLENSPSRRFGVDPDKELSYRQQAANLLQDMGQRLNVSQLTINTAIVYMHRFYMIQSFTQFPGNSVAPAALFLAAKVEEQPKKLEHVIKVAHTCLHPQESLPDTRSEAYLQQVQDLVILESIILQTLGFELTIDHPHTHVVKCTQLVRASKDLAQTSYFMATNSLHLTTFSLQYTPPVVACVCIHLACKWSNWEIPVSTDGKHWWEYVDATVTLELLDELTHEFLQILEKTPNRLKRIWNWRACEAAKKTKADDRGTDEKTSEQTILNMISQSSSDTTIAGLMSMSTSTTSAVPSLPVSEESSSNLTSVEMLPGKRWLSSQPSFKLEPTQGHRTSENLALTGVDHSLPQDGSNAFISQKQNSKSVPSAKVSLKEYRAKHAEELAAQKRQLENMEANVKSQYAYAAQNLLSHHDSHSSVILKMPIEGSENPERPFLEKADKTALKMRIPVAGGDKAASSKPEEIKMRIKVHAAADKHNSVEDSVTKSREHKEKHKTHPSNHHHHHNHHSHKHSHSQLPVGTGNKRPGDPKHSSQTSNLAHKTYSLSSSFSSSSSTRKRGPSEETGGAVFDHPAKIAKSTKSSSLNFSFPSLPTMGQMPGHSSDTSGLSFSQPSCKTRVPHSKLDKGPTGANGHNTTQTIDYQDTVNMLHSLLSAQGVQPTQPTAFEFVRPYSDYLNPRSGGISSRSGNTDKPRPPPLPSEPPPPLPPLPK
CDK9/cyclin T1, sequence (P50750 whole entry): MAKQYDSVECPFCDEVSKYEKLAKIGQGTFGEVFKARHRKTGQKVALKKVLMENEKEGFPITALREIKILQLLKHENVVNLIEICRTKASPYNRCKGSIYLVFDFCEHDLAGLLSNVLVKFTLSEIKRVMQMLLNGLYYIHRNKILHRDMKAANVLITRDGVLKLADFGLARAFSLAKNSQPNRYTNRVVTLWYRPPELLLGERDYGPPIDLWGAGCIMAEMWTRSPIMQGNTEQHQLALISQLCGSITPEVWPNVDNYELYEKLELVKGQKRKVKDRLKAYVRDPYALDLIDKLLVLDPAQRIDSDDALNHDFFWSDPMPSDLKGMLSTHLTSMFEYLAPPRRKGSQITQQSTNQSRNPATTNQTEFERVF

[13] = Solubility of the compound in simulated intestinal fluid; format: ADME
[14] = target: Cyclin-dependent kinase 1/cyclin B1 (Homo sapiens, UniProt P06493); assay: Inhibition of CDK1/cyclin B (unknown origin) by HTRF assay; format: protein-complex assay
Cyclin-dependent kinase 1/cyclin B1, sequence (P06493 whole entry): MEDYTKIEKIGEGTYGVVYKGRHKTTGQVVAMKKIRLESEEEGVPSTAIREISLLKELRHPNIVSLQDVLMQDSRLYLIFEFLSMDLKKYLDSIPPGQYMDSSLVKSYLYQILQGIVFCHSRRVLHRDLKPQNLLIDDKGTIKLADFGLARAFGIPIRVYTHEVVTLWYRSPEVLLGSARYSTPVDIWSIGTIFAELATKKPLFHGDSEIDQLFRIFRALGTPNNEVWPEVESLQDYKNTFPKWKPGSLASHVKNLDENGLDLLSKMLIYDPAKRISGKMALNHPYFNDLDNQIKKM
Cyclin-dependent kinase 1/cyclin B1, sequence (P14635 whole entry, further chain): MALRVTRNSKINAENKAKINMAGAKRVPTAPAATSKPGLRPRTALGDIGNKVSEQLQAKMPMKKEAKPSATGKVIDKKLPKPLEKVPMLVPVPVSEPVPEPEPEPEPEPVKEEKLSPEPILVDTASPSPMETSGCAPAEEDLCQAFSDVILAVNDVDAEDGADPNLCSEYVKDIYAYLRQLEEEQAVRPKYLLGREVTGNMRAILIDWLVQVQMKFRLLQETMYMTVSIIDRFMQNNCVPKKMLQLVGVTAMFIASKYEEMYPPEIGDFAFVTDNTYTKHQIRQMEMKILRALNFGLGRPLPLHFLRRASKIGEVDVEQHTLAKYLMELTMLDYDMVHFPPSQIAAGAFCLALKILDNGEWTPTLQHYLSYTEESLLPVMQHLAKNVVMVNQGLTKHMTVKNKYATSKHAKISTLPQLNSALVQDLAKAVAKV

Mus musculus [15] = assay: In vivo inhibition of Cdc7 in tumor of NCR/nude mouse xenografted with human HCT116 cells assessed as remaining Ser53 phosphorylated MCM2 level at 100 mg/kg, po measured at 16 hrs relative to control; format: functional, HCT-116; method in brief: as §1
Mus musculus [16] = assay: In vivo inhibition of Cdc7-mediated MCM2 phosphorylation at Ser53 in tumor of NCR/nude mouse xenografted with human HCT116 cells at 100 mg/kg, po; format: functional, organism-based; set-up: dose 100 mg/kg; conditions: HCT-116, TDE = time-dependent effect; method in brief: as §1
Homo sapiens = organism: Homo sapiens; assay: Selectivity ratio of IC50 for CDK2/cyclin E (unknown origin) to IC50 for Cdc7/Dbf4 (unknown origin)
[17] = Volume of distribution at steady state in rat at 2 mg/kg, iv; format: ADME, organism-based; set-up: dose 2 mg/kg, route intravenous; conditions: in vivo, read-out: Vdss
[18] = Mean residence time in rat at 2 mg/kg, iv; format: ADME, organism-based; set-up: dose 2 mg/kg, route intravenous; conditions: in vivo
[19] = Clearance in rat at 2 mg/kg, iv; format: ADME, organism-based; set-up: dose 2 mg/kg, route intravenous; conditions: in vivo

| SMILES | microsomal CLint [4] [µL/min/mg] | microsomal CLint [6] [µL/min/mg] | IC50 [10] [nM] | IC50 [11] [nM] | IC50 [12] [nM] | also measured |
| --- | --- | --- | --- | --- | --- | --- |
| Fc1cnc2[nH]cc(-c3nnc(N[C@@H](c4cccnc4F)C4CC4)o3)c2c1 | < 14 | 20 | 1.1 | 670 | 32 | Remaining phospho-MCM2 (% of control) (Mus musculus [1]): 46%; bioavailability [2]: 50%; clearance [3]: 28.3 mL/min/kg; MRT [5]: 1.9 h; Cp(f) (Plasma [7]): 300 nM; Vd [8]: 3.3 L/kg; IC50 (HCT-116): 2400 nM; Cp(f) (Plasma [9]): 610 nM; IC50 (CDK9/cyclin T1): 460 nM; solubility [13]: 160 µg/mL (≈ 434 µM); IC50 [14]: 6600 nM; Remaining Ser53 phospho-MCM2 vs control (Mus musculus [15]): 30%; Activity (Mus musculus [16]): tde |
| c1ccc(CNc2nnc(-c3ccc4[nH]ncc4c3)o2)cc1 | 98 | 402 | 20 | 170 | 730 | – |
| c1cnc2[nH]cc(-c3nnc(NCc4ccncc4)o3)c2c1 | < 14 | 37 | 110 | 350 | 12000 | – |
| Fc1cc2cc(-c3nnc(NCc4ccccc4)o3)ccc2cn1 | 49 | 56 | 10 | 6800 | 3200 | – |
| C[C@H](Nc1nnc(-c2c[nH]c3ncccc23)o1)c1ccccc1 | 15 | 17 | 35 | 98 | 2600 | – |
| CC[C@@H](Nc1nnc(-c2c[nH]c3ncccc23)o1)c1ccccc1 | 70 | 29 | 4 | 1700 | 150 | – |
| c1cncc(CNc2nnc(-c3c[nH]c4ncccc34)o2)c1 | < 14 | 30 | 190 | 610 | 7100 | – |
| CC(C)(Nc1nnc(-c2c[nH]c3ncccc23)o1)c1ccccc1 | 30 | 35 | 120 | 7 | 6200 | – |
| CC(C)[C@@H](Nc1nnc(-c2c[nH]c3ncccc23)o1)c1ccccc1 | 66 | 51 | 2 | 1200 | 140 | – |
| c1ccc([C@H](Nc2nnc(-c3c[nH]c4ncccc34)o2)C2CC2)cc1 | 56 | 31 | 1 | 1600 | 71 | – |
| Fc1cccc(CNc2nnc(-c3c[nH]c4ncccc34)o2)c1 | 54 | 71 | 10 | 61 | 580 | Ratio IC50 (Homo sapiens): 6 |
| O=c1[nH]c2ccc(-c3nnc(NCc4ccccc4)o3)cc2o1 | 69 | 30 | 590 | 47000 | > 50000 | – |
| O=C1Cc2cc(-c3nnc(NCc4ccccc4)o3)ccc2N1 | < 14 | < 14 | 770 | 33000 | > 50000 | – |
| Fc1ccccc1[C@H](Nc1nnc(-c2c[nH]c3ncncc23)o1)C1CC1 | < 14 | 34 | 1.5 | 750 | 130 | IC50 (CDK9/cyclin T1): 880 nM; IC50 [14]: > 50000 nM |
| Fc1ccc2c(-c3nnc(N[C@@H](c4cccnc4F)C4CC4)o3)c[nH]c2n1 | < 14 | 413 | 3.9 | 4000 | 250 | IC50 (CDK9/cyclin T1): 2400 nM; IC50 [14]: > 50000 nM |
| c1ccc(CNc2nnc(-c3c[nH]c4ncccc34)o2)cc1 | 31 | 40 | 24 | 150 | 780 | Ratio IC50 (Homo sapiens): 6 |
| Fc1ccccc1CNc1nnc(-c2c[nH]c3ncccc23)o1 | 32 | 46 | 35 | 580 | 1600 | Ratio IC50 (Homo sapiens): 17 |
| Fc1ccc(CNc2nnc(-c3c[nH]c4ncccc34)o2)cc1 | 47 | 58 | 25 | 98 | 690 | Ratio IC50 (Homo sapiens): 4 |
| c1ccc(CNc2nnc(-c3nc4ccncc4s3)o2)cc1 | 23 | 66 | 2300 | 19000 | > 50000 | – |
| c1ccc(CNc2nnc(-c3ccc4cnccc4c3)o2)cc1 | 120 | 166 | 17 | 350 | 710 | Vd [17]: 4.3 L/kg; MRT [18]: 0.2 h; clearance [19]: 300 mL/min/kg |
| c1ccc(CNc2nnc(-c3c[nH]c4ncccc34)o2)nc1 | < 14 | 14 | 170 | 2500 | 13000 | – |
| Nc1n[nH]c2ccc(-c3nnc(NCc4ccccc4)o3)cc12 | 26 | 74 | 11 | 230 | 1200 | – |
| Fc1ncccc1[C@H](Nc1nnc(-c2c[nH]c3ncccc23)o1)C1CC1 | 21 | 80 | 0.69 | 490 | 51 | Remaining phospho-MCM2 (% of control) (Mus musculus [1]): 40%; bioavailability [2]: 41%; clearance [3]: 75 mL/min/kg; MRT [5]: 1.3 h; Cp(f) (Plasma [7]): 70 nM; Vd [8]: 5.9 L/kg; IC50 (HCT-116): 1800 nM; Cp(f) (Plasma [9]): 1300 nM; IC50 (CDK9/cyclin T1): 120 nM; solubility [13]: 200 µg/mL (≈ 571 µM); IC50 [14]: 7300 nM; Remaining Ser53 phospho-MCM2 vs control (Mus musculus [15]): 41% |
